From ChEMBL document CHEMBL4406880, “Design, synthesis, and bioactivity of dihydropyrimidine derivatives as kinesin spindle protein inhibitors” (Bioorg Med Chem, 2019)

What was measured:
Type in all cases: functional
CCRF-CEM = assay: Growth inhibition of human CCRF-CEM cells assessed as growth percentage at 10 uM incubated for 48 hrs by sulforhodamine B assay relative to control; conditions: read-out: Activity
In short: (§1)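 NCI-60 one-dose screen: cells in RPMI 1640 with 5% FBS and 2 mM L-glutamine, plated at 5,000–40,000 cells/well and preincubated 24 h at 37 °C, 5% CO2. Compound is added from a DMSO stock to a final 10 µM and incubated 48 h. Cells are TCA-fixed and stained with sulforhodamine B, read at 515 nm. Output is % growth versus untreated control, with a time-zero plate.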

K562 = assay: Growth inhibition of human K562 cells assessed as growth percentage at 10 uM incubated for 48 hrs by sulforhodamine B assay relative to control; conditions: K562, 48 h, read-out: Activity
In short: (§2)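 NCI-60 one-dose screen. Cells in RPMI 1640 with 5% FBS and 2 mM L-glutamine, seeded at 5,000–40,000 cells/well according to doubling time, and preincubated overnight at 37 °C, 5% CO2. A time-zero plate was TCA-fixed at drug addition. Compound from DMSO stock, final 10 µM, 48 h; DMSO vehicle controls. Fixation with TCA, 10% final (16% for suspension cells). SRB stain, Tris solubilization, A515. Result given as % growth versus untreated cells.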

HL-60(TB) = assay: Growth inhibition of human HL-60(TB) cells assessed as growth percentage at 10 uM incubated for 48 hrs by sulforhodamine B assay relative to control; conditions: HL-60, 48 h, read-out: Activity
In short: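 NCI-60 single-dose screen. Cells in RPMI 1640 with 5% FBS and 2 mM L-glutamine are plated at 5,000–40,000 cells/well and preincubated overnight at 37 °C, 5% CO2. Compound is added from a DMSO stock at 10 µM final for 48 h. Cells are TCA-fixed (suspension cells 16% final) and stained with SRB. Absorbance is read at 515 nm, and percentage growth is calculated against untreated controls with a time-zero plate.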

HOP-62 = assay: Growth inhibition of human HOP62 cells assessed as growth percentage at 10 uM incubated for 48 hrs by sulforhodamine B assay relative to control; conditions: HOP-62, 48 h, read-out: Activity; in short: as §2
NCI-H226 = assay: Growth inhibition of human NCI-H226 cells assessed as growth percentage at 10 uM incubated for 48 hrs by sulforhodamine B assay relative to control; conditions: NCI-H226, 48 h, read-out: Activity; in short: as §2
NCI-H23 = assay: Growth inhibition of human NCI-H23 cells assessed as growth percentage at 10 uM incubated for 48 hrs by sulforhodamine B assay relative to control; conditions: NCI-H23, 48 h, read-out: Activity; in short: as §2
NCI-H460 = assay: Growth inhibition of human NCI-H460 cells assessed as growth percentage at 10 uM incubated for 48 hrs by sulforhodamine B assay relative to control; conditions: NCI-H460, 48 h, read-out: Activity; in short: as §2
HCC 2998 = assay: Growth inhibition of human HCC2998 cells assessed as growth percentage at 10 uM incubated for 48 hrs by sulforhodamine B assay relative to control; conditions: HCC 2998, 48 h, read-out: Activity; in short: as §1
HCT-15 = assay: Growth inhibition of human HCT15 cells assessed as growth percentage at 10 uM incubated for 48 hrs by sulforhodamine B assay relative to control; conditions: HCT-15, 48 h, read-out: Activity; in short: as §1
SW-620 = assay: Growth inhibition of human SW620 cells assessed as growth percentage at 10 uM incubated for 48 hrs by sulforhodamine B assay relative to control; conditions: SW-620, 48 h, read-out: Activity
In short: (§3)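 NCI-60 single-dose screen. Cells were grown in RPMI 1640 with 5% FBS and 2 mM L-glutamine and plated at 5,000–40,000 cells/well. After an overnight preincubation at 37 °C in 5% CO2, compound was added at a final 10 µM from a DMSO stock, with DMSO/PBS controls. After 48 h, cells were TCA-fixed and stained with 0.4% SRB, and absorbance was read at 515 nm. Growth is given as a percentage of untreated control.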

SF-268 = assay: Growth inhibition of human SF268 cells assessed as growth percentage at 10 uM incubated for 48 hrs by sulforhodamine B assay relative to control; conditions: SF-268, 48 h, read-out: Activity; in short: as §3
SF-539 = assay: Growth inhibition of human SF539 cells assessed as growth percentage at 10 uM incubated for 48 hrs by sulforhodamine B assay relative to control; conditions: SF-539, 48 h, read-out: Activity; in short: as §3
Malme-3M = assay: Growth inhibition of human MALME-3M cells assessed as growth percentage at 10 uM incubated for 48 hrs by sulforhodamine B assay relative to control; conditions: read-out: Activity; in short: as §2
SK-MEL-2 = assay: Growth inhibition of human SK-MEL-2 cells assessed as growth percentage at 10 uM incubated for 48 hrs by sulforhodamine B assay relative to control; conditions: SK-MEL-2, 48 h, read-out: Activity; in short: as §3
SK-MEL-5 = assay: Growth inhibition of human SK-MEL-5 cells assessed as growth percentage at 10 uM incubated for 48 hrs by sulforhodamine B assay relative to control; conditions: SK-MEL-5, 48 h, read-out: Activity; in short: as §3
UACC-62 = assay: Growth inhibition of human UACC62 cells assessed as growth percentage at 10 uM incubated for 48 hrs by sulforhodamine B assay relative to control; conditions: UACC-62, 48 h, read-out: Activity; in short: as §3
OVCAR-8 = assay: Growth inhibition of human OVCAR8 cells assessed as growth percentage at 10 uM incubated for 48 hrs by sulforhodamine B assay relative to control; conditions: OVCAR-8, 48 h, read-out: Activity; in short: as §3
A498 = assay: Growth inhibition of human A498 cells assessed as growth percentage at 10 uM incubated for 48 hrs by sulforhodamine B assay relative to control; conditions: A498, 48 h, read-out: Activity; in short: as §1
ACHN = assay: Growth inhibition of human ACHN cells assessed as growth percentage at 10 uM incubated for 48 hrs by sulforhodamine B assay relative to control; conditions: read-out: Activity; in short: as §1
RXF 393 = assay: Growth inhibition of human RXF393 cells assessed as growth percentage at 10 uM incubated for 48 hrs by sulforhodamine B assay relative to control; conditions: RXF 393, 48 h, read-out: Activity; in short: as §3
SN12C = assay: Growth inhibition of human SN12C cells assessed as growth percentage at 10 uM incubated for 48 hrs by sulforhodamine B assay relative to control; conditions: read-out: Activity; in short: as §3
TK-10 = assay: Growth inhibition of human TK10 cells assessed as growth percentage at 10 uM incubated for 48 hrs by sulforhodamine B assay relative to control; conditions: TK-10, 48 h, read-out: Activity; in short: as §3
UO-31 = assay: Growth inhibition of human UO31 cells assessed as growth percentage at 10 uM incubated for 48 hrs by sulforhodamine B assay relative to control; conditions: UO-31, 48 h, read-out: Activity; in short: as §3
BT-549 = assay: Growth inhibition of human BT549 cells assessed as growth percentage at 10 uM incubated for 48 hrs by sulforhodamine B assay relative to control; conditions: BT-549, 48 h, read-out: Activity; in short: as §1

O=C1C2=C(NC(=S)NC2c2ccc3c(c2)OCO3)c2ccccc21 (racemic)
growth at 10 µM (CCRF-CEM): 108% | growth at 10 µM (K562): 103% | growth at 10 µM (HL-60(TB)): 99.7% | growth at 10 µM (HOP-62): 104% | growth at 10 µM (NCI-H226): 92.6% | growth at 10 µM (NCI-H23): 98.5% | growth at 10 µM (NCI-H460): 111% | growth at 10 µM (HCC 2998): 106% | growth at 10 µM (HCT-15): 105% | growth at 10 µM (SW-620): 95.2% | growth at 10 µM (SF-268): 91.8% | growth at 10 µM (SF-539): 105% | growth at 10 µM (Malme-3M): 106% | growth at 10 µM (SK-MEL-2): 105% | growth at 10 µM (SK-MEL-5): 101% | growth at 10 µM (UACC-62): 99.7% | growth at 10 µM (OVCAR-8): 102% | growth at 10 µM (A498): 109% | growth at 10 µM (ACHN): 106% | growth at 10 µM (RXF 393): 107% | growth at 10 µM (SN12C): 95.8% | growth at 10 µM (TK-10): 102% | growth at 10 µM (UO-31): 77% | growth at 10 µM (BT-549): 101%

O=C1NC2=C(C(=O)c3ccccc32)C(c2ccc3c(c2)OCO3)N1 (racemic)
growth at 10 µM (CCRF-CEM): 103% | growth at 10 µM (K562): 104% | growth at 10 µM (HL-60(TB)): 98.9% | growth at 10 µM (HOP-62): 96.1% | growth at 10 µM (NCI-H226): 102% | growth at 10 µM (NCI-H23): 104% | growth at 10 µM (NCI-H460): 113% | growth at 10 µM (HCC 2998): 107% | growth at 10 µM (HCT-15): 105% | growth at 10 µM (SW-620): 104% | growth at 10 µM (SF-268): 97.4% | growth at 10 µM (SF-539): 94.7% | growth at 10 µM (Malme-3M): 106% | growth at 10 µM (SK-MEL-2): 108% | growth at 10 µM (SK-MEL-5): 101% | growth at 10 µM (UACC-62): 101% | growth at 10 µM (OVCAR-8): 102% | growth at 10 µM (A498): 112% | growth at 10 µM (ACHN): 104% | growth at 10 µM (RXF 393): 98.8% | growth at 10 µM (SN12C): 100% | growth at 10 µM (TK-10): 96.1% | growth at 10 µM (UO-31): 85.4% | growth at 10 µM (BT-549): 102%
